For assay [1], the system named is HCT-116. Put plainly: Inhibition of colony formation in human HCT116 cells assessed as reduction in number of colonies up to 40 uM incubated for 24 hrs supplemented with fresh medium containing compound every 3 days for 12 days by crystal violet staining-based microscopic analysis. The class given is functional, cell-based. An outline of the steps:
(§1)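 400–800 cells per well seeded in 6-well plates; after 24 h, PEC (0–40 μM) added. Medium with or without compound replaced every three days for 12 days. Colonies washed in cold PBS, fixed in methanol, stained 15 min with 0.5% crystal violet and counted under a microscope. Mean ± SD of three experiments.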

The subject of a further assay is SW48. Briefly: Inhibition of colony formation in human SW48 cells assessed as reduction in size of colonies up to 40 uM incubated for 24 hrs supplemented with fresh medium containing compound every 3 days for 12 days by crystal violet staining-based microscopic analysis. It counts as functional, cell-based. An outline of the steps:
as §1

Assay [2] concerns HCT-116. Put plainly: Induction of apoptosis in human HCT116 cells assessed as appearance of condensed nuclei up to 40 uM after 48 hrs by Hoechst 33258 staining-based fluorescent microscopic analysis. It counts as functional, cell-based. A digest of the protocol: (§2)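 Cells (1–2 × 10^5 per well) plated on 18-mm coverslips in six-well plates for 24 h, treated at various concentrations for 48 h, washed with cold PBS, fixed 15 min in 4% paraformaldehyde, stained with Hoechst 33258 (5 μg/ml); condensed/fragmented nuclei scored by fluorescence microscopy (10×); stained positive cells, mean ± SD of three experiments.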

Assay [3] concerns HCT-116. Briefly: Induction of apoptosis in human HCT116 cells assessed as nuclear fragmentation up to 40 uM after 48 hrs by Hoechst 33258 staining-based fluorescent microscopic analysis. The class given is functional, cell-based. A digest of the protocol: as §2
The test system of assay [4] is CT26. Put plainly: Induction of apoptosis in mouse CT26 cells assessed as nuclear fragmentation up to 40 uM after 48 hrs by Hoechst 33258 staining-based fluorescent microscopic analysis. It counts as functional, cell-based. A digest of the protocol:
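CT26 cells plated at 1–2 × 10^5 per well on 18-mm coverslips in six-well plates for 24 h, then treated 48 h with PEC. Washed in cold PBS, fixed 15 min in 4% paraformaldehyde, stained with Hoechst 33258 (5 μg/ml). Nuclear morphology viewed by fluorescence microscopy (10×); positive cells counted, mean ± SD of three experiments.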

Assay [5] deals with CT26. Put plainly: Induction of apoptosis in mouse CT26 cells assessed as early apoptotic cells at 10 uM after 48 hrs by Annexin V-FITC/propidium iodide staining-based flow cytometric analysis (reference value: 2.84 %). It counts as functional. A digest of the protocol:
(§3)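 CT26 cells seeded at 1–2 × 10^5 per well in six-well plates for 24 h, then exposed to PEC (0–40 μM) for 24 or 48 h. Cells harvested, washed twice in cold PBS, stained with Annexin V-FITC/PI and read by flow cytometry. Early apoptotic = Annexin V+ only; late apoptotic = Annexin V+/PI+. Mean ± SD of three experiments.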

For assay [6], the system named is CT26. Put plainly: Induction of apoptosis in mouse CT26 cells assessed as necrotic cells at 10 uM after 48 hrs by Annexin V-FITC/propidium iodide staining-based flow cytometric analysis (reference value: 1.80 %). It counts as functional. An outline of the steps:
as §3
For orientation: In flow cytometry, cells or beads pass a laser one at a time.

Assay [7] has as its system HCT-116. Put plainly: Induction of apoptosis in human HCT116 cells assessed as late apoptotic cells at 10 uM after 48 hrs by Annexin V-FITC/propidium iodide staining-based flow cytometric analysis (reference value: 3.87 %). It counts as functional. An outline of the steps: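 Cells (1–2 × 10^5 per well) seeded in six-well plates 24 h, treated at 0–40 μM for 24 h or 48 h, harvested, washed twice in cold PBS, stained with Annexin V-FITC/PI and analysed by flow cytometry; early (Annexin V only) and late (Annexin V and PI) apoptotic fractions quantified; three experiments.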

The test system of assay [8] is HCT-116. Briefly: Induction of apoptosis in human HCT116 cells assessed as increase in cleaved caspase-3 expression after 48 hrs by Western blot analysis. The class given is functional, cell-based. A digest of the protocol: (§4)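 Cells treated 48 h at 0, 10, 20 and 40 μM, washed in cold PBS, lysed in RIPA; protein equalized by Lowry assay, resolved by SDS-PAGE, transferred to PVDF, blocked 1 h at 37 °C, primary antibody overnight at 4 °C, secondary 1 h, ECL detection, densitometry. β-actin loading control.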
On the technique in general: Immunoblotting shows a protein as a band on a membrane.

Assay [9] deals with CT26. Put plainly: Induction of apoptosis in mouse CT26 cells assessed as decrease in pro-caspase-3 expression up to 40 uM after 48 hrs by Western blot analysis. The class given is functional, cell-based. An outline of the steps: as §4
In assay [10] the test system is HCT-116. Put plainly: Induction of apoptosis in human HCT116 cells assessed as decrease in pro-caspase-3 expression up to 40 uM after 48 hrs by Western blot analysis. It counts as functional, cell-based. A digest of the protocol:
as §4

In assay [11] the test system is CT26. Briefly: Induction of apoptosis in mouse CT26 cells assessed as decrease in Bcl-2 protein expression up to 40 uM after 48 hrs by Western blot analysis. The class given is functional, cell-based. An outline of the steps:
as §4

The test system of assay [12] is CT26. Put plainly: Induction of apoptosis in mouse CT26 cells assessed as increase in Bax protein expression up to 40 uM after 48 hrs by Western blot analysis. The class given is functional, cell-based. An outline of the steps:
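CT26 cells exposed 48 h to PEC at 0, 10, 20 and 40 μM, washed twice in cold PBS, lysed in RIPA. Protein measured by Lowry and equalized, run on SDS-PAGE, blotted to PVDF. Blocked 1 h at 37 °C, primary antibodies (Bax, Bcl-2, pro-caspase-3, cleaved caspase-3) overnight at 4 °C, secondary 1 h, ECL detection, densitometry.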

In assay [13] the test system is HCT-116. Briefly: Induction of apoptosis in human HCT116 cells assessed increase in Bax/Bcl2 protein ratio up to 40 uM after 48 hrs by Western blot analysis. The class given is functional, cell-based. An outline of the steps:
as §4

The subject of assay [14] is HCT-116. Briefly: Antimigratory activity against human HCT116 cells assessed as inhibition of cell migration after 48 hrs by crystal violet staining based Boyden-chamber cell migration assay. The class given is functional. An outline of the steps:
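Boyden chamber, 8 μm pores: 1 × 10^5 cells in serum-free medium above, 10% FBS medium below, compound at various concentrations in both chambers; migration 48 h. Non-migrated cells swabbed off; migrated cells fixed in methanol, stained 0.5% crystal violet 20 min, counted in six random fields under light microscope; expressed as % inhibition versus untreated.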

Assay [15] concerns HCT-116. Put plainly: Antiinvasive activity against human HCT116 cells after 48 hrs by crystal violet staining based light microscopic analysis. It counts as functional, cell-based. A digest of the protocol:
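Transwell membrane upper surface coated with Matrigel diluted 1:5 in serum-free medium. 5 × 10^4 cells in serum-free medium in upper part, 10% FBS medium below, treated with various concentrations for 48 h. Non-invading cells removed; underside cells fixed in methanol, stained with 0.5% crystal violet, counted by light microscopy; expressed as % inhibition versus untreated.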

In assay [16] the test system is CT26. Put plainly: Antimetastatic activity against mouse CT26 cells assessed as inhibition of MMP-9 expression after 48 hrs by Western blot analysis. The class given is functional, cell-based. A digest of the protocol: as §4
In assay [17] the test system is HCT-116. Briefly: Antimetastatic activity against human HCT116 assessed as inhibition of MMP-9 expression after 48 hrs by Western blot analysis. It counts as functional, cell-based. A digest of the protocol:
as §4

For assay [18], the system named is CT26. Briefly: Antimetastatic activity against mouse CT26 cells allografted in Balb/c mouse assessed as decrease in CD11b-positive/Gr1-positive myeloid cells level in peripheral blood at 50 mg/kg, ip administered daily for 14 days starting from 6 days post implantation flow cytometric analysis (reference value: 33.2 %). Set-up: scale not given: the % may be the effect or the level left. It counts as functional.

Assay [19] relates to CT26. Briefly: Antimetastatic activity against mouse CT26 cells allografted in Balb/c mouse assessed as decrease in CD11b-positive/Gr1-positive myeloid cells level in tumour at 25 mg/kg, ip administered daily for 14 days starting from 6 days post implantation flow cytometric analysis (reference value: 10 %). It counts as functional. More on the design: scale not given: the % may be the effect or the level left.

Assay [20] has as its system CT26. Put plainly: Antimetastatic activity against mouse CT26 cells allografted in Balb/c mouse assessed as increase in infiltration of CD8+ T cells in blood at 25 mg/kg, ip administered daily for 14 days starting from 6 days post implantation flow cytometric analysis (reference value: 1.35 %). The class given is functional.

Data on one compound can be found in ChEMBL document CHEMBL4304819, “Natural product pectolinarigenin exhibits potent anti-metastatic activity in colorectal carcinoma cells in vitro and in vivo” (2019).

Calls of active or inactive are those of the source. The calls are words filed in the database; no cut-off is given here.

Regarding `COc1ccc(-c2cc(=O)c3c(O)c(OC)c(O)cc3o2)cc1` [PECTOLINARIGENIN], the inhibition entry in the assay on HCT-116 [1] and with SW48 was “Active” each time. In addition, the outcome in the assay with HCT-116 [2], in the assay on HCT-116 [3], in the assay with CT26 [4], in the assay with CT26 [9], in the assay with HCT-116 [10] and in the assay with CT26 [11] was Active. For the same compound, the outcome in the assay on CT26 [12] and with HCT-116 [13] was Active. Further, the Activity in the assay on CT26 [5] was 3.57%; in the assay on CT26 [6], 3.82%; in the assay with HCT-116 [7] it was 5.81%; with HCT-116 [8] it was “Dose-dependent effect”; with CT26 [18], 20.4%; in the assay with CT26 [19] it was 7.4%. Further, the Activity with CT26 [20] was 2.59%. Further, the inhibition result in the assay with HCT-116 [14], in the assay on HCT-116 [15], with CT26 [16] and in the assay on HCT-116 [17] was “Dose-dependent effect” each time.
